Screening results (PubChem)
ARFGAP1 inhibitor = inhibitors of rat ARFGAP1; Arfgap1-stimulated ARF1 GTP hydrolysis, GDP FP detection; 360,000 compounds, 0.26% hits; AID 651572; inhibition, % at 16.5 µM; Q62848;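 active = inhibition above a per-plate limit, mean inhibition of low control wells plus 3 SD, cut at about 25% in these data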;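 note: 0% = DMSO wells with enzyme and 100% = wells lacking Arfgap1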
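Material: truncated rat Arfgap1 GAP domain; Incubation: compound-enzyme preincubation 20 min, reaction 120 min, detection 60 min, 25 °C; Read-out: percent inhibition of Arfgap1-stimulated GTP hydrolysis; Technique: FP, GDP Alexa 633 tracer displaced from anti-GDP antibody, 620/688 nm; Controls: No-Arfgap1 wells (100%) versus DMSO full-reaction wells (0%); Replication: single well per compound.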
NR1D1 modulator = modulates human Rev-erb alpha binding to DNA; P20393; Rev-erbα–FITC-DNA binding, fluorescence polarization, 90 min; activity, % at 10 µM; 370,000 compounds, 0.79% hits;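 active = activity above about 14%, limit read from the data; passing the limit was not always enough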;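 note: 0% = DMSO wells with 35 nM protein and 100% = DMSO wells with 750 nM protein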
Target sequence (P20393 whole entry, looked up): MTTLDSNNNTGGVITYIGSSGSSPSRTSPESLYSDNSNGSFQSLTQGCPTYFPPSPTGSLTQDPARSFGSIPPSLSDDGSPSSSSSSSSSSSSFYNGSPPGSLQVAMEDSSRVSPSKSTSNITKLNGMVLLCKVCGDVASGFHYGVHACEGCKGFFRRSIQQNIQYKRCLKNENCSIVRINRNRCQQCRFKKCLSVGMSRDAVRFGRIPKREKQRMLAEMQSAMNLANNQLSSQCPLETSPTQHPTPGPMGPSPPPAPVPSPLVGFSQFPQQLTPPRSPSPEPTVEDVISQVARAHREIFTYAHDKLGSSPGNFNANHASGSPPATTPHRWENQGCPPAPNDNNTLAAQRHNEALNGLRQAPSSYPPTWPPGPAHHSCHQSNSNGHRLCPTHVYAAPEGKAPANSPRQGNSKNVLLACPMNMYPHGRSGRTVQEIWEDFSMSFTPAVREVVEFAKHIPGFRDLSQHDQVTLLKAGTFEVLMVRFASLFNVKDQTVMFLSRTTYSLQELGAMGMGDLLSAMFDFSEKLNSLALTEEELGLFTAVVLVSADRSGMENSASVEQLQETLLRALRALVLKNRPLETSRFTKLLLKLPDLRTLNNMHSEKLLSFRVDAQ
bovine MsrA act = activators of bovine methionine sulfoxide reductase A; 360,000 compounds, 0.3% hits; activation, % at 10.6 µM; purified bovine MsrA, absorbance read-out; in the data active = activation above about 7.5%;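 note: 0% = vehicle and 100% = reference activator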
sPLA2-III inh = Blocks human group III sPLA2 activity; Q9NZ20; QFRET BODIPY PC-A2 liposome hydrolysis, fluorescence; inhibition, % at 12.2 µM; 370,000 compounds, 0.56% hits;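 active = inhibition above mean plus 3 SD of compounds lying within the high and low control bounds, cut at about 19% in these data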;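 note: 0% = median of test compound wells and 100% = no enzyme DMSO wells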
MsrA inhibitor = inhibits bovine methionine sulfoxide reductase A; purified bovine MsrA, absorbance read-out; 360,000 compounds, 0.75% hits; inhibition, % at 15.5 µM; in the data active = inhibition above about 4.5%;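 note: 0% = vehicle wells with enzyme and 100% = reference inhibitor wells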
ASAP1 GAP inh = inhibitors of human ASAP1 ArfGAP activity. ASAP1-stimulated ARF1 GTP hydrolysis, GDP FP detection. inhibition, % at 16.5 µM. 360,000 compounds, 0.19% hits. AID 624377; in the data active = inhibition above about 25%;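 note: 0% = vehicle with enzyme and substrate and 100% = no enzyme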
ARFGAP1 inh conf = confirmation of rat ARFGAP1 inhibitors; inhibition, % at 16.5 µM; ARFGAP1-stimulated ARF1 GTP hydrolysis, GDP tracer FP; shares compounds with ARFGAP1 inhibitor; AID 651608; 890 compounds, 30% hits;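 active = average inhibition over triplicates above the hit cutoff set in the earlier primary screen, cut at about 25% in these data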;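 note: 0% = Arfgap1 plus ARF1-GTP with DMSO and 100% = wells lacking Arfgap1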
Numbers without * were called inactive; . = not tested or not shown; + = active, no number. Most compounds without a hit are left out; they make up all but 2.7% or so of the library.

SMILES | ARFGAP1 inhibitor | NR1D1 modulator | bovine MsrA act | sPLA2-III inh | MsrA inhibitor | ASAP1 GAP inh | ARFGAP1 inh conf
Cc1nc2ccc(-c3nc4ccc(N)cc4[nH]3)cc2[nH]1 | -2 | 0 | -4 | 2 | 3 | 0 | .
CCN(CC)C(=O)c1oc(=O)c2ccccc2c1-c1ccc(C)cc1 | . | -2 | . | 8 | . | . | .
Cc1ccc(S(=O)(=O)Nc2ccc3c(c2)C(=O)c2ccccc2-3)cc1 | 6 | 2 | -3 | -29 | 0 | 6 | .
Cc1cc(C)cc(N(CC(=O)NC2CCC(C)CC2)S(=O)(=O)c2cccs2)c1 (centres undefined) | . | -6 | . | 3 | . | . | .
COC(=O)C1CN(Cc2ccc(C)cc2)CCS(=O)(=O)N1Cc1cn(Cc2ccc(Cl)cc2)nn1 (centres undefined) | . | -3 | . | -14 | . | . | .
C=CCN(Cc1ccc2c(c1)OCO2)C(C#CCCCC)C(C)C (centres undefined) | . | -10 | . | 2 | . | . | .
O=C(Nc1nnc(Cc2ccc([N+](=O)[O-])cc2)s1)Nc1ccccc1F | 60* | 0 | 0 | 5 | 0 | -3 | 19
C=CCN1C(=O)[C@@H](CC(=O)NCc2cccs2)[C@]2(C(=O)OCC)CCCCC/C=C/12 | . | 0 | . | -5 | . | . | .
Cc1ccc(C(=O)Nc2ccc3c(c2)C(=O)NC3=O)cc1 | 25* | 0 | -6 | 1 | 0 | 13 | -3
CCC(=O)N1CCN=C1SCc1ccccc1Cl | 29* | -3 | -11 | 4 | -2 | 3 | 3
O=C(N/N=C/c1ccsc1)c1ccccn1 | -2 | 1 | -8 | 0 | 2 | -12 | .
O=C(/C=C/c1ccc(Cl)cc1)NC(=S)Nc1ccc(NC(=O)c2ccco2)cc1 | 86* | -5 | -8 | -9 | 0 | 22 | 110*
Cc1c(C)c2ccc(OCC(=O)NCCc3c[nH]c4ccccc34)c(C)c2oc1=O | 25* | 1 | -5 | -26 | 0 | 15 | 6
Oc1ccc(/C=N/Nc2cccc3cccnc23)c(O)c1 | 51* | 6 | -2 | -3 | 4 | 3 | 16
C=CCn1c2ccccc2c2nnc(SCCCn3c(=O)[nH]c4ccccc43)nc21 | 40* | -3 | -1 | -32 | 2 | -12 | 5
Cc1nc(NCc2ccc(S(N)(=O)=O)cc2)c2c(C)c(C)sc2n1 | 44* | 16 | -1 | 9 | 0 | 22 | 32*
O=C(N/N=C/c1ccc(O)cc1O)c1ccc(CN2C(=O)c3cccc4cccc2c34)cc1 | 27* | 10 | -6 | 12 | 4 | 7 | 80*
Cc1ccc(C)c(S(=O)(=O)Nc2ccc3cn[nH]c3c2)c1 | -1 | 2 | -7 | -26 | 2 | -4 | .
COc1cc(/C=N/Nc2nc3ccccc3s2)ccc1OC(=O)c1ccccc1F | 25* | 3 | 4 | 6 | 0 | -1 | 18
O=Cc1ccc(-c2cccs2)s1 | 1 | -4 | -4 | -5 | 2 | -2 | .
CCCCCc1c(C)nc(N2CCc3ccccc32)[nH]c1=O | 26* | 2 | -3 | 17 | -1 | 6 | 3
CCOc1ccc(C(=O)N(CN2CCCC2=O)c2cccc(Cl)c2)cc1 | 38* | -5 | 1 | 0 | 1 | -7 | -1
COCCNCc1nc2sc(C)c(-c3ccccc3)c2c(=O)[nH]1 | 28* | 7 | -6 | 9 | 0 | -3 | 1
CC(C)[C@H]1COc2c3ccccc3nn21 | . | 1 | . | 10 | . | . | .
Cc1cc(NS(=O)(=O)c2ccc(NC(=S)NC(=O)c3cccc(S(=O)(=O)N(C)C)c3)cc2)no1 | 29* | 0 | -3 | 1 | 0 | 15 | 38*
SMILES | ARFGAP1 inhibitor | NR1D1 modulator | bovine MsrA act | sPLA2-III inh | MsrA inhibitor | ASAP1 GAP inh | ARFGAP1 inh conf
CCn1c2ccccc2c2cc(NC(=O)CSc3nnc(-c4cccc(OC)c4)n3N)ccc21 | 31* | 7 | -1 | -7 | 1 | 1 | 26*
Cc1ccc(S(=O)(=O)NCCC(=O)Nc2cccc(S(=O)(=O)N3CCCC3)c2)cc1C | 34* | 0 | 0 | -26 | -1 | -2 | 2
CC1(C)O[C@@H]2CC3C4C[C@H](F)C5=CC(=O)CC[C@]5(C)C4[C@@H](O)C[C@]3(C)[C@]2(C(=O)CO)O1 (some centres undefined) | . | -4 | . | . | . | . | .
Cn1nc(-c2ccc(C(=O)Nc3cccnc3)cc2)c2ccccc2c1=O | 25* | 0 | 0 | 6 | 1 | -2 | 1
Cn1cccc([N+](=O)[O-])c1=O | -5 | -4 | -9 | 9 | 2 | 17 | .
Cc1ccc(C(=O)NCCCNc2ccc(C(F)(F)F)cc2[N+](=O)[O-])cc1 | 25* | -6 | -2 | 10 | -1 | -11 | 4
CCC(NC(=O)C1CCCN(c2ncccn2)C1)c1ccccc1 (centres undefined) | . | 4 | . | -1 | . | . | .
O=C(/C=C/c1ccccc1)Nc1ccc2c(c1)OCCO2 | 8 | -6 | -1 | 4 | -1 | 11 | .
CCOC(=O)CC[C@@H]1CC[C@]2(CCCN(C(=O)c3ccccc3)C2)O1 | . | 2 | . | 3 | . | . | .
O=C(CN(c1ccc(F)cc1)S(=O)(=O)c1ccc2c(c1)OCCO2)Nc1ccc2c(c1)OCO2 | 27* | 5 | -4 | -18 | -1 | 14 | 3
O=C(Nc1ccc(CN2CCOCC2)cc1)c1ccc(-c2cc(Cl)ccc2Cl)o1 | 37* | -1 | -4 | -16 | 0 | 13 | 25*
Cc1ccc2nc(NC(=O)/C=C/c3ccc4c(c3)OCO4)sc2c1 | -6 | 0 | -6 | 15 | 0 | -2 | .
CNC(=S)/N=C(/Nc1ccccc1)c1ccccc1 | 13 | -7 | 0 | 10 | -1 | -19 | .
CCC(=O)Nc1ccc(NC(=O)CSc2nnnn2-c2ccc3c(c2)OCCO3)cc1 | 33* | -7 | -11 | 12 | 1 | 8 | 42*
CN(C)/C=C/C1=C([N+](=O)[O-])C(c2cccc([N+](=O)[O-])c2)NC(=O)N1 (centres undefined) | 28* | 1 | 2 | -9 | 0 | -3 | 4
C/C(=N\NC(=S)NCc1ccccc1)c1cccs1 | 30* | 0 | -1 | 4 | 1 | -17 | 1
N#CCCn1cc(/C=N/NC(N)=S)c(-c2ccc(-c3ccccc3)cc2)n1 | 27* | -1 | -9 | -12 | 1 | -3 | 26*
Clc1ccc2c(N/N=C/c3cccc(Br)c3)ccnc2c1 | 38* | -9 | -6 | -6 | -1 | 16 | 63*
COC(=O)c1cccc(N2CCCC2=O)c1 | -2 | -1 | -5 | 4 | 1 | 3 | .
